Measurements pooled from the literature.
Lines come from different studies, so protocols differ. pIC50: −log10 of the molar value.
Cell line: MRC5
Effect on: cell growth or viability

SMILES	technique	concentration	time	quantity	result
O=C(C=C[c-]1cccc1)c1ccc[nH]1.[Fe+2].c1cc[cH-]c1	MTT	100 µM	–	viability	~100%
CCCCN1C[C@H]2CC[C@@H]3[C@](C)(COC(C)=O)[C@H](OC(C)=O)CC[C@@]3(C)[C@@H]2C[C@@H]1C1=CCOC1=O	ATP luminescence	25 µM	72 h	cell death	-6%
CC(C)=CCC/C(C)=C/COc1ccc2ccc(=O)oc2c1	MTT	–	24 h	pIC50	4.16
COC(=O)N[C@H](C(=O)N1CCC[C@H]1c1nc(-c2ccc(-c3ccc(-c4c[nH]c([C@@H]5CCCN5C(=O)[C@@H](NC(=O)OC)C(C)C)n4)cc3)cc2)c[nH]1)C(C)C	–	–	5 days	CC50	29 µM
Cc1cn([C@@H]2C[C@H](O)[C@@H](CNC(=O)Nc3ccc(OCc4ccccc4)cc3)O2)c(=O)[nH]c1=O	–	–	–	CC50	> 50 µM
COc1ccc(CN2C[C@H]3CC[C@@H]4[C@]5(C)COC(C)(C)O[C@@H]5CC[C@@]4(C)[C@@H]3C[C@@H]2C2=CCOC2=O)cc1	ATP luminescence	25 µM	72 h	cell death	5.1%
Cc1cn([C@@H]2C[C@H](O)[C@@H](CNC(=O)Nc3ccc(N4CCCCC4)cc3)O2)c(=O)[nH]c1=O	–	–	–	CC50	> 50 µM
COc1c2ccoc2c(OCC=C(C)C)c2oc(=O)ccc12	MTT	–	24 h	pIC50	< 4.00
